Rows were chosen to be rich in hits. Some 2.3% of all compounds tested hit in one or more screens of this group.
ASAP1 GAP inh: blocks human ASAP1-stimulated Arf1 GTP hydrolysis; AID 624377; GDP FP detection; Q9ULH1; inhibition, % at 16.5 µM; 0.19% of 360,000 active; in the data active = inhibition above about 25%;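 note: 0% = vehicle with enzyme and substrate and 100% = no enzyme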
Target sequence (Q9ULH1 325-724 limits assumed): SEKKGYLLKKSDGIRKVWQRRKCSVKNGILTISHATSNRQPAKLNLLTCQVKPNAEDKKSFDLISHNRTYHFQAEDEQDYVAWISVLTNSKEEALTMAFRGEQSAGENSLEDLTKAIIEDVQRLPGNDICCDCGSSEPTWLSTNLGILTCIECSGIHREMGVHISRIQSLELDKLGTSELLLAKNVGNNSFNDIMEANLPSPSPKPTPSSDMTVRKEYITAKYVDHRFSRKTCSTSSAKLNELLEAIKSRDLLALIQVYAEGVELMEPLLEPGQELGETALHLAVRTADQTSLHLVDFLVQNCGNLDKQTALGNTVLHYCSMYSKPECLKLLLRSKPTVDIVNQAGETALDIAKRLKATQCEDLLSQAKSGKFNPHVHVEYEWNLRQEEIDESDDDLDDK
ARFGAP1 inh: inhibits rat ARF GTPase activating protein 1. Q62848. Arfgap1-stimulated ARF1 GTP hydrolysis, GDP FP detection. inhibition, % at 16.5 µM. 0.26% of 360,000 active. AID 651572;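 active = inhibition above a per-plate limit, mean inhibition of low control wells plus 3 SD, cut at about 25% in these data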;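 note: 0% = DMSO wells with enzyme and 100% = wells lacking Arfgap1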
Target sequence (Q62848 1-136 limits assumed): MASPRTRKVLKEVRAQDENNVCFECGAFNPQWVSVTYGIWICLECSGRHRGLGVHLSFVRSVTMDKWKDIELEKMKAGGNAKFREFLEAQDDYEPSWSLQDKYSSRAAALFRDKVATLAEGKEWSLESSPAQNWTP
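Material: rat Arfgap1 GAP domain (His6, aa 1-136), purified enzyme. Also added: human ARF1(Δ1-17)-GTP substrate. Compound dosing: 16.5 µM single point, 1.26% DMSO. Timing: enzyme reaction 120 min at 25 °C after 20 min preincubation. Signal: GDP detection by fluorescence polarization. Read-out basis: percent inhibition of GAP-stimulated GDP formation, scaled between DMSO and no-Arfgap1 medians.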
HGIII-sPLA2 inh: Blocks human group III sPLA2 activity; 0.56% of 370,000 active; AID 743126; QFRET BODIPY PC-A2 liposome hydrolysis, fluorescence; inhibition, % at 12.2 µM; Q9NZ20;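 active = inhibition above mean plus 3 SD of compounds lying within the high and low control bounds, cut at about 19% in these data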;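 note: 0% = median of test compound wells and 100% = no enzyme DMSO wells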
SKKanGAS inh: SKKanGAS growth inhibition. S. pyogenes SKKanGAS, kanamycin growth, BacTiter-Glo, 6 h. inhibition, % at 7.5 µM. 1.3% of 300,000 active;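 active = mean replicate score, as percent of positive control median, at least 50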;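 note: strain carries kanamycin resistance gene driven by streptokinase promoter and grows in 40 µg/ml kanamycin; loss of luminescence reflects streptokinase promoter inhibition or plain growth inhibition; 0% = median of DMSO wells and 100% = positive control at its reference dose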
Calb FLC: affects C. albicans growth with fluconazole; AID 1979; C. albicans CaCi-2 + fluconazole, Alamar Blue growth, 48 h; growth inhibition, % (test concentration not listed); 0.57% of 300,000 active;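 active = growth inhibition above about 58% in most replicates, limit read from the data, passing the limit was not always enough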;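 note: all wells also contain fluconazole at 8 µg/ml as a sub-toxic cotreatment; 0% = median of DMSO wells and 100% = median of geldanamycin control wells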
ASAP1 GAP conf: ASAP1 inhibition confirmed. shares compounds with ASAP1 GAP inh. ASAP1-stimulated Arf1 GTPase, GDP fluorescence polarization. inhibition, % at 16.5 µM. 37% of 620 active;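 active = mean inhibition over triplicates exceeds the hit threshold derived for the earlier primary screening run, cut at about 25% in these data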
ARFGAP1 inh conf: rat ARFGAP1 inhibition, confirmed | inhibition, % at 16.5 µM | AID 651608 | ARFGAP1-stimulated ARF1 GTP hydrolysis, GDP tracer FP | shares compounds with ARFGAP1 inh | 30% of 890 active;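 active = average inhibition over triplicates above the hit cutoff set in the earlier primary screen, cut at about 25% in these data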;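 note: 0% = Arfgap1 plus ARF1-GTP with DMSO and 100% = wells lacking Arfgap1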
* hit, by the source's call; ? = inconclusive; · = no result shown.

SMILES	ASAP1 GAP inh	ARFGAP1 inh	HGIII-sPLA2 inh	SKKanGAS inh	Calb FLC	ASAP1 GAP conf	ARFGAP1 inh conf
N=C(N)N=Nc1c(O)[nH]c2ccc(Br)cc12	4	11	9	1	-16	·	·
Oc1ccccc1C=NNC(=S)NN=Cc1ccccc1O	32*	55*	-5	·	·	58*	71*
Cc1ccc2c(c1)N(S(=O)(=O)c1ccc(F)cc1)C(C(C)(C)C)CO2 (stereo unspecified)	6	3	-7	30	1	·	·
Cc1cc(N2C(=O)C(O)=C(C(=O)c3cc4ccccc4o3)C2c2cccs2)no1 (stereo unspecified)	-2	-7	-11	13	?	·	·
Cc1[nH][nH]c(=O)c1C(c1ccc(-c2cccc(C(=O)O)c2)o1)c1c(C)[nH][nH]c1=O	26*	31*	5	7	-7	-3	-10
CC(C)NCC(=O)NC12CC3CC(CC(C3)C1)C2	-9	-8	-4	-4	-1	·	·
COCCN1C(=O)[C@H]2C[C@@]13O[C@H](C1CCCCC1)N=C3CC1c3ccccc3C[C@@]12C (stereo partly specified)	-6	1	1	·	·	·	·
COC(=O)C1CN(Cc2cn(Cc3ccc(Cl)cc3)nn2)CCS(=O)(=O)N1Cc1ccc(Cl)cc1 (stereo unspecified)	·	·	-13	·	·	·	·
O=C(NC1CCCCN(Cc2cccc(F)c2)C1=O)c1ccc2ccccc2c1 (stereo unspecified)	·	·	-17	·	·	·	·
C=CCN1C(=O)[C@@H](CC(=O)N2CCC(c3ccccc3)CC2)[C@]2(C(=O)OC)CCCCC=C12	·	·	-6	·	·	·	·
CCC1Nc2ncnc(N3CCCCC3)c2N(Cc2ccc(Br)cc2)C1=O (stereo unspecified)	-4	8	-3	3	-2	·	·
C=CCN(CC=C)CCCOc1ccc(C)cc1OC	51*	46*	3	3	-28	0	-7
O=C(CSc1ccccc1)Nc1ccc(-c2nc3ccccc3[nH]2)cc1	57*	45*	-15	0	-12	57*	59*
COc1ccc(-c2nn(C)c3sc(C(=O)NCCN(C)C)cc23)cc1OC	26*	33*	9	-1	4	54*	54*
CCc1c(-c2ccc(F)cc2)ncn1CCc1ccccc1OC	11	-2	-4	·	·	·	·
COc1ccc2c(c1)Sc1ccc(Cl)cc1N2	·	·	0	·	·	·	·
CC(=O)Nc1cc(-c2ccc(N3CCN(C)CC3)cc2)cn2c(-c3ccc(S(C)(=O)=O)cc3)cnc12	69*	74*	-3	·	·	148*	142*
CC(=O)c1cccc(-c2ccc3c(=O)[nH]c(Nc4ccccc4)cc3c2)c1	53*	30*	-6	34	4	39*	26*
CN1C(=O)/C(=C/c2ccccc2F)Sc2ccc(C(=O)NCC3CCCO3)cc21 (stereo unspecified)	-6	-3	-20	?	-2	·	·
O=C(NC1(O)C(=O)c2ccccc2C1=O)c1ccccc1	53*	37*	-3	1	-4	21	3
CCN1CCN(Cc2ccc(NC(=O)c3cc(NC(=O)c4cncc(-c5ccc(C#N)cc5)c4)cc(OC)c3)cc2C(F)(F)F)CC1	57*	67*	-20	17	1	75*	108*
CC(C)c1ccccc1NC(=S)NC(=O)C1CCCCC1	-2	6	10	·	·	·	·
O=C(Nc1cccc(-c2nc3ccccc3[nH]2)c1)c1cccc(NC(=O)c2ccco2)c1	44*	77*	-5	21	-1	76*	123*
O=C(Nc1c(-c2ccc(C(F)(F)F)cc2)nc2ncccn12)c1ccc(F)cc1	·	·	3	·	·	·	·
O=C(O)c1cc(NN=Nc2cccc([N+](=O)[O-])c2)cc([N+](=O)[O-])c1	29*	48*	-17	-5	1	81*	94*
SMILES	ASAP1 GAP inh	ARFGAP1 inh	HGIII-sPLA2 inh	SKKanGAS inh	Calb FLC	ASAP1 GAP conf	ARFGAP1 inh conf
CC(C)(C)c1ccc(S(=O)(=O)NCC(=O)N2CCN(c3ncccn3)CC2)cc1	·	·	2	·	·	·	·
Cc1cc(C)c2nc(N3C(=O)C(O)=C(C(=O)c4ccco4)C3c3cccc(O)c3)sc2c1 (stereo unspecified)	26*	25*	-30	·	·	39*	39*
COc1cc2c3nnc(-c4ccc(F)cc4)c-3cn(Cc3ccccc3F)c2cc1OC	58*	152*	-3	·	·	83*	172*
COc1ccc(NC(=O)c2nc[nH]c2C(=O)N[C@@H](C)C(=O)OC(C)(C)C)cc1	3	8	-7	1	2	·	·
O=C(/C=C\c1cn(-c2ccccc2)nc1-c1ccccc1)Nc1nccs1	50*	50*	0	5	4	32*	72*
Cc1ccc(OCc2ccc(C(=O)Nc3ccc(C(N)=O)cc3)o2)c([N+](=O)[O-])c1	60*	86*	1	2	8	88*	116*
Cc1ccccc1/C=N/Nc1ccnc2cc(Cl)ccc12	50*	92*	-18	-28	7	94*	149*
O=c1[nH]c(Nc2ccccc2)cc2ccccc12	25*	33*	1	2	17	13	-1
O=C(N/N=C/C=C/c1ccc([N+](=O)[O-])cc1)c1cccs1	54*	60*	0	2	2	67*	66*
C[C@@H]1CCN(C2CC2)S(=O)(=O)c2ccc(N3CC[C@H](N(C)C)C3)cc2O1	·	·	10	·	·	·	·
Cc1ccc2nc(SCC(=O)N3CCCCC3)nc(=O)n2c1	29*	48*	-2	0	1	33*	57*
FC(F)(F)c1ccc(Cl)c(CN2CCN(c3ncc(Cc4ccccc4)cn3)CC2)c1	-3	-2	6	·	·	·	·
COc1cnc(-c2ccccn2)nc1Sc1ccc(Cl)cc1	2	11	15	?	-3	·	·
C[C@H](CO)N1C[C@H](C)[C@@H](CN(C)S(=O)(=O)c2cccs2)Oc2ccc(NC(=O)NC3CCCCC3)cc2C1=O	1	-11	-8	·	·	·	·
COc1cc2c3nnc(-c4ccccc4)c-3cn(Cc3ccccc3F)c2cc1OC	58*	36*	-13	·	·	116*	36*
O=C(N1CCOCC1)N1CC[C@H]2[C@H](CCCN2Cc2cc(F)cc(F)c2)C1	·	·	8	·	·	·	·
O=C(N/N=C/c1cccc([N+](=O)[O-])c1)c1cccc2cc[nH]c12	-19	-2	2	-16	28	·	·
COc1ccccc1/C=N\Nc1cn[nH]c(=O)c1Cl	26*	28*	12	-12	16	20	15
